Results on six molecules are retold here after ChEMBL document CHEMBL1221279, “Synthesis, biological evaluation, and structure-activity relationship study of novel cytotoxic aza-caffeic acid derivatives” (Bioorg Med Chem, 2010).

System in one test: not listed separately
Kind of test: Cytotoxicity against human ECA109 cells after 72 hrs by MTT assay. The following applies: ECa-109, 72 h. It counts as functional, cell-based. In outline:
(§1)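 Cells grown in MEM with 10% fetal calf serum, penicillin and streptomycin at 37 °C, 5% CO2. Exponentially growing cells seeded in quadruplicate at 5 × 10³ per well and left 24 h before compounds (DMSO stocks) were added. After 72 h exposure, MTT added for 4 h at 37 °C, formazan dissolved in DMSO, read at 570 nm. IC50 read graphically from dose–response curves.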
In general terms: Tetrazolium dyes change colour on reduction, which living cells bring about.
The IC50 is the concentration that gives 50% inhibition. Higher therefore signals weaker potency. For `COc1ccc(/C=C/C(=O)N2CCN(Cc3ccc(Cl)c(Cl)c3)CC2)cc1OC`, the 50% inhibitory concentration (IC50) is > 200 µM.

Regarding `O=C(/C=C/c1ccccc1)N1CCN(Cc2ccc(Cl)c(Cl)c2)CC1`, the 50% inhibitory concentration (IC50) came to 17 µM.

Molecule `COCOc1ccc(/C=C/C(=O)N2CCN(Cc3ccc(Cl)c(Cl)c3)CC2)cc1OCOC` yielded a concentration for half-maximal inhibition (IC50) of 7.4 µM.

Regarding `CCOc1ccc(COc2c(OC)cc(/C=C/C(=O)NCCN3CCOCC3)cc2OC)cc1`, the concentration for half-maximal inhibition (IC50) is > 200 µM.

`O=C(/C=C/c1ccc(O)c(O)c1)NCCN1CCOCC1`: the concentration for half-maximal inhibition (IC50) is > 200 µM.

With `COCOc1ccc(/C=C/C(=O)NCCN2CCOCC2)cc1OCOC`, the IC50 was > 200 µM.

A further test deals with KB. Kind of test: Cytotoxicity against human KB cells after 72 hrs by MTT assay. In kind it is functional, cell-based.
Conditions: not given
In outline: as §1
On to `COc1ccc(/C=C/C(=O)N2CCN(Cc3ccc(Cl)c(Cl)c3)CC2)cc1OC`, for which the midpoint of inhibition, the IC50, lay at 69.2 µM.

Take `O=C(/C=C/c1ccccc1)N1CCN(Cc2ccc(Cl)c(Cl)c2)CC1`: it took 20.7 µM to reach half-maximal inhibition (IC50).

For the molecule `COCOc1ccc(/C=C/C(=O)N2CCN(Cc3ccc(Cl)c(Cl)c3)CC2)cc1OCOC`, the concentration for half-maximal inhibition (IC50) is 3.7 µM.

For the molecule `CCOc1ccc(COc2c(OC)cc(/C=C/C(=O)NCCN3CCOCC3)cc2OC)cc1`, the IC50 was > 200 µM.

Turning to `O=C(/C=C/c1ccc(O)c(O)c1)NCCN1CCOCC1`, the IC50 was > 200 µM.

In the case of `COCOc1ccc(/C=C/C(=O)NCCN2CCOCC2)cc1OCOC`, the IC50 is > 200 µM.

A further test has as its system PC-3. Kind of test: Cytotoxicity against human PC3 cells after 72 hrs by MTT assay. It counts as functional, cell-based. The following applies: PC-3, 72 h. In outline: as §1
Regarding `COc1ccc(/C=C/C(=O)N2CCN(Cc3ccc(Cl)c(Cl)c3)CC2)cc1OC`, the half-inhibitory concentration (IC50) is > 200 µM.

Regarding `O=C(/C=C/c1ccccc1)N1CCN(Cc2ccc(Cl)c(Cl)c2)CC1`, the IC50 is 12.8 µM.

As to `COCOc1ccc(/C=C/C(=O)N2CCN(Cc3ccc(Cl)c(Cl)c3)CC2)cc1OCOC`, half-maximal inhibition (IC50) was put at 7.4 µM.

Turning to `CCOc1ccc(COc2c(OC)cc(/C=C/C(=O)NCCN3CCOCC3)cc2OC)cc1`, the IC50 was > 200 µM.

For `O=C(/C=C/c1ccc(O)c(O)c1)NCCN1CCOCC1`, the IC50 is > 200 µM.

On to `COCOc1ccc(/C=C/C(=O)NCCN2CCOCC2)cc1OCOC`, for which the IC50 is > 200 µM.

System in the next test: not listed separately
Kind of test: Cytotoxicity against human LS 174T cells after 72 hrs by MTT assay. It counts as functional, cell-based. The following applies: LS174T. The gist of the method: as §1
`COc1ccc(/C=C/C(=O)N2CCN(Cc3ccc(Cl)c(Cl)c3)CC2)cc1OC`: the IC50 is > 200 µM.

With `O=C(/C=C/c1ccccc1)N1CCN(Cc2ccc(Cl)c(Cl)c2)CC1`, the midpoint of inhibition, the IC50, lay at 34.1 µM.

Molecule `COCOc1ccc(/C=C/C(=O)N2CCN(Cc3ccc(Cl)c(Cl)c3)CC2)cc1OCOC` came in with a half-inhibitory concentration (IC50) of 139 µM.

As to `CCOc1ccc(COc2c(OC)cc(/C=C/C(=O)NCCN3CCOCC3)cc2OC)cc1`, the IC50 is > 200 µM.

For the molecule `O=C(/C=C/c1ccc(O)c(O)c1)NCCN1CCOCC1`, the half-inhibitory concentration (IC50) is > 200 µM.

For `COCOc1ccc(/C=C/C(=O)NCCN2CCOCC2)cc1OCOC`, the IC50 is > 200 µM.

System in a further test: not listed separately
Kind of test: Cytotoxicity against human Bel7404 cells after 72 hrs by MTT assay. It counts as functional, cell-based. The following applies: BEL-7404, 72 h. In outline: as §1
In turn, `COc1ccc(/C=C/C(=O)N2CCN(Cc3ccc(Cl)c(Cl)c3)CC2)cc1OC` returned an IC50 of 85.7 µM.

The molecule `O=C(/C=C/c1ccccc1)N1CCN(Cc2ccc(Cl)c(Cl)c2)CC1` showed a half-maximal inhibitory concentration (IC50) of 44.8 µM.

For `COCOc1ccc(/C=C/C(=O)N2CCN(Cc3ccc(Cl)c(Cl)c3)CC2)cc1OCOC`, the IC50 was > 200 µM.

As for `CCOc1ccc(COc2c(OC)cc(/C=C/C(=O)NCCN3CCOCC3)cc2OC)cc1`, the IC50 is > 200 µM.

For the molecule `O=C(/C=C/c1ccc(O)c(O)c1)NCCN1CCOCC1`, the 50% inhibitory concentration (IC50) is > 200 µM.

`COCOc1ccc(/C=C/C(=O)NCCN2CCOCC2)cc1OCOC`: the 50% inhibitory concentration (IC50) is > 200 µM.

System in the next test: not listed separately
Kind of test: Cytotoxicity against human HO8910 cells after 72 hrs by MTT assay. In kind it is functional, cell-based. The following applies: HO-8910, 72 h. In outline: as §1
In turn, `COc1ccc(/C=C/C(=O)N2CCN(Cc3ccc(Cl)c(Cl)c3)CC2)cc1OC` yielded a 50% inhibitory concentration (IC50) of 121 µM.

Turning to `O=C(/C=C/c1ccccc1)N1CCN(Cc2ccc(Cl)c(Cl)c2)CC1`, inhibition was half-maximal at 45.4 µM (IC50).

The molecule `COCOc1ccc(/C=C/C(=O)N2CCN(Cc3ccc(Cl)c(Cl)c3)CC2)cc1OCOC` yielded a concentration for half-maximal inhibition (IC50) of 69.7 µM.

As to `CCOc1ccc(COc2c(OC)cc(/C=C/C(=O)NCCN3CCOCC3)cc2OC)cc1`, the concentration for half-maximal inhibition (IC50) is > 200 µM.

Consider `O=C(/C=C/c1ccc(O)c(O)c1)NCCN1CCOCC1`, for which the IC50 is > 200 µM.

For `COCOc1ccc(/C=C/C(=O)NCCN2CCOCC2)cc1OCOC`, the IC50 was > 200 µM.

The next test concerns A549. Kind of test: Cytotoxicity against human A549 cells after 72 hrs by MTT assay. In kind it is functional, cell-based. The settings on record: A549, 72 h. In outline:
as §1
With `COc1ccc(/C=C/C(=O)N2CCN(Cc3ccc(Cl)c(Cl)c3)CC2)cc1OC`, the IC50 is > 200 µM.

On to `O=C(/C=C/c1ccccc1)N1CCN(Cc2ccc(Cl)c(Cl)c2)CC1`, for which the half-maximal inhibitory concentration (IC50) was determined as 173 µM.

`COCOc1ccc(/C=C/C(=O)N2CCN(Cc3ccc(Cl)c(Cl)c3)CC2)cc1OCOC`: the IC50 came out at 107 µM.

On to `CCOc1ccc(COc2c(OC)cc(/C=C/C(=O)NCCN3CCOCC3)cc2OC)cc1`, for which the concentration for half-maximal inhibition (IC50) is > 200 µM.

For `O=C(/C=C/c1ccc(O)c(O)c1)NCCN1CCOCC1`, the half-inhibitory concentration (IC50) is > 200 µM.

For the molecule `COCOc1ccc(/C=C/C(=O)NCCN2CCOCC2)cc1OCOC`, the IC50 was > 200 µM.

The next test deals with BGC-823. Kind of test: Cytotoxicity against human BGC823 cells after 72 hrs by MTT assay. In kind it is functional, cell-based. The settings on record: BGC-823, 72 h. The gist of the method:
as §1
In the case of `COc1ccc(/C=C/C(=O)N2CCN(Cc3ccc(Cl)c(Cl)c3)CC2)cc1OC`, the IC50 was > 200 µM.

The molecule `O=C(/C=C/c1ccccc1)N1CCN(Cc2ccc(Cl)c(Cl)c2)CC1` registered an IC50 of 31.2 µM.

In turn, `COCOc1ccc(/C=C/C(=O)N2CCN(Cc3ccc(Cl)c(Cl)c3)CC2)cc1OCOC` had an IC50 of 64.4 µM.

For `CCOc1ccc(COc2c(OC)cc(/C=C/C(=O)NCCN3CCOCC3)cc2OC)cc1`, the 50% inhibitory concentration (IC50) was > 200 µM.

`O=C(/C=C/c1ccc(O)c(O)c1)NCCN1CCOCC1`: the IC50 was > 200 µM.

With `COCOc1ccc(/C=C/C(=O)NCCN2CCOCC2)cc1OCOC`, the IC50 was > 200 µM.

For the next test, the system named is HL-60. Kind of test: Cytotoxicity against human HL60 cells after 72 hrs by MTT assay. In kind it is functional, cell-based. The settings on record: HL-60, 72 h. In outline:
as §1
For `COc1ccc(/C=C/C(=O)N2CCN(Cc3ccc(Cl)c(Cl)c3)CC2)cc1OC`, it took 140 µM to reach half-maximal inhibition (IC50).

As for `O=C(/C=C/c1ccccc1)N1CCN(Cc2ccc(Cl)c(Cl)c2)CC1`, the 50% inhibitory concentration (IC50) was 82.6 µM.

With `COCOc1ccc(/C=C/C(=O)N2CCN(Cc3ccc(Cl)c(Cl)c3)CC2)cc1OCOC`, it took 31 µM to reach half-maximal inhibition (IC50).

With `CCOc1ccc(COc2c(OC)cc(/C=C/C(=O)NCCN3CCOCC3)cc2OC)cc1`, the 50% inhibitory concentration (IC50) was > 200 µM.

`O=C(/C=C/c1ccc(O)c(O)c1)NCCN1CCOCC1`: the IC50 is > 200 µM.

Turning to `COCOc1ccc(/C=C/C(=O)NCCN2CCOCC2)cc1OCOC`, the IC50 was > 200 µM.

The next test concerns CNE. Kind of test: Cytotoxicity against human CNE cells after 72 hrs by MTT assay. In kind it is functional, cell-based.
Conditions: not given
In outline: as §1
With `COc1ccc(/C=C/C(=O)N2CCN(Cc3ccc(Cl)c(Cl)c3)CC2)cc1OC`, the IC50 was > 200 µM.

In the case of `O=C(/C=C/c1ccccc1)N1CCN(Cc2ccc(Cl)c(Cl)c2)CC1`, the IC50 is > 200 µM.

Consider `COCOc1ccc(/C=C/C(=O)N2CCN(Cc3ccc(Cl)c(Cl)c3)CC2)cc1OCOC`, for which the IC50 is > 200 µM.

Take `CCOc1ccc(COc2c(OC)cc(/C=C/C(=O)NCCN3CCOCC3)cc2OC)cc1`: the IC50 is > 200 µM.

As for `O=C(/C=C/c1ccc(O)c(O)c1)NCCN1CCOCC1`, the IC50 was > 200 µM.

As for `COCOc1ccc(/C=C/C(=O)NCCN2CCOCC2)cc1OCOC`, the IC50 is > 200 µM.

Another test relates to HeLa. Kind of test: Cytotoxicity against human HeLa cells after 72 hrs by MTT assay. It counts as functional, cell-based.
Conditions: not given
The gist of the method:
as §1
Consider `COc1ccc(/C=C/C(=O)N2CCN(Cc3ccc(Cl)c(Cl)c3)CC2)cc1OC`, for which the 50% inhibitory concentration (IC50) came out at 76.6 µM.

`O=C(/C=C/c1ccccc1)N1CCN(Cc2ccc(Cl)c(Cl)c2)CC1` yielded an IC50 of 73.9 µM.

With `COCOc1ccc(/C=C/C(=O)N2CCN(Cc3ccc(Cl)c(Cl)c3)CC2)cc1OCOC`, the IC50 amounted to 29.1 µM.

As for `CCOc1ccc(COc2c(OC)cc(/C=C/C(=O)NCCN3CCOCC3)cc2OC)cc1`, the IC50 is > 200 µM.

As to `O=C(/C=C/c1ccc(O)c(O)c1)NCCN1CCOCC1`, the half-maximal inhibitory concentration (IC50) was > 200 µM.

For `COCOc1ccc(/C=C/C(=O)NCCN2CCOCC2)cc1OCOC`, the 50% inhibitory concentration (IC50) is > 200 µM.

For the next test, the system named is K562. Kind of test: Cytotoxicity against human K562 cells after 72 hrs by MTT assay. It counts as functional, cell-based. The settings on record: K562, 72 h. In outline:
as §1
Regarding `COc1ccc(/C=C/C(=O)N2CCN(Cc3ccc(Cl)c(Cl)c3)CC2)cc1OC`, 70.8 µM corresponded to half-maximal inhibition (IC50).

In turn, `O=C(/C=C/c1ccccc1)N1CCN(Cc2ccc(Cl)c(Cl)c2)CC1` yielded an IC50 of 14.1 µM.

Regarding `COCOc1ccc(/C=C/C(=O)N2CCN(Cc3ccc(Cl)c(Cl)c3)CC2)cc1OCOC`, the half-inhibitory concentration (IC50) is 19.3 µM.

Consider `CCOc1ccc(COc2c(OC)cc(/C=C/C(=O)NCCN3CCOCC3)cc2OC)cc1`, for which the IC50 was > 200 µM.

For the molecule `O=C(/C=C/c1ccc(O)c(O)c1)NCCN1CCOCC1`, the IC50 is > 200 µM.

With `COCOc1ccc(/C=C/C(=O)NCCN2CCOCC2)cc1OCOC`, the IC50 was > 200 µM.
